In ChEMBL document CHEMBL2311462, “Design, synthesis, and functional evaluation of leukocyte function associated antigen-1 antagonists in early and late stages of cancer development” (J Med Chem, 2013):
Active and inactive are the calls of the source. The calls are words filed in the database; no cut-off is given here.

Tests used:
[1] = target: T1, Integrin alpha-L (Mus musculus) (UniProt P24063); assay: Inhibition of LFA-1/ICAM-1 interaction in mouse Lim51b cells assessed as PMA-induced adhesion to ICAM-1 expressing HSE cells at 20 ug/ 5 x 10^5 cells after 30 mins by fluorometric microplate reader analysis; type: cell-based
T1 sequence (whole entry): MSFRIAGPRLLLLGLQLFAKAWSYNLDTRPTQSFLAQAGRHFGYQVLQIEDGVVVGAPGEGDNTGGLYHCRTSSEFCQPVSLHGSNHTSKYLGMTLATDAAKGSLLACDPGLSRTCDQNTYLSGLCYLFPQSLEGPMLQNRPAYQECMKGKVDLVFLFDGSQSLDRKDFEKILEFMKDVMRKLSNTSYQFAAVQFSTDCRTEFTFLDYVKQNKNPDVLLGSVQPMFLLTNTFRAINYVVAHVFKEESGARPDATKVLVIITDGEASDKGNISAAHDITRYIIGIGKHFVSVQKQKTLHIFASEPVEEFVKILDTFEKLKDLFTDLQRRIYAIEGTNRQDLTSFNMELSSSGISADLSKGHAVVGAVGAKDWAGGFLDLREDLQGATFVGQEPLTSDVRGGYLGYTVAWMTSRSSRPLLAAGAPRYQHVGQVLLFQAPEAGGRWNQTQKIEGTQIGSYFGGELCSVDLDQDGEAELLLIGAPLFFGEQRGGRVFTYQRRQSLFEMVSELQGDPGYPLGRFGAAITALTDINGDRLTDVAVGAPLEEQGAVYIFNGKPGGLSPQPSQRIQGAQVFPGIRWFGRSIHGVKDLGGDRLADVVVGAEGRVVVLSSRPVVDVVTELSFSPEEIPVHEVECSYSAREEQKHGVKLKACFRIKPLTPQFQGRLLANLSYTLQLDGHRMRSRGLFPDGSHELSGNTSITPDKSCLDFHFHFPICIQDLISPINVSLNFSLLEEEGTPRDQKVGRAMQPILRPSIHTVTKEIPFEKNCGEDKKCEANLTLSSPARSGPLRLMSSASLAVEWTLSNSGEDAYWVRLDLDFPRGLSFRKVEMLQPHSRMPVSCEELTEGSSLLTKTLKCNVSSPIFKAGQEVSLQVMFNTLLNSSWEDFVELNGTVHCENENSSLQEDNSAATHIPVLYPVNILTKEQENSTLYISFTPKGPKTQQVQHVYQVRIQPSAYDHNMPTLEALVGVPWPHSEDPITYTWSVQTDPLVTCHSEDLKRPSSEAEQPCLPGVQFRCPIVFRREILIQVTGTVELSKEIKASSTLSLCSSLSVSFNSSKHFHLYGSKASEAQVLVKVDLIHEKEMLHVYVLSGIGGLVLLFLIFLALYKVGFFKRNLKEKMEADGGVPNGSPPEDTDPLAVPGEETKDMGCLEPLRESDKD
How it was run: (§1)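 CT26-CC or Lim51b-CC cells were stimulated with PMA and preincubated for 30 min with compound or anti-LFA-1 antibody. Adhesion to hepatic sinusoidal endothelial cells was then quantified using a previously validated in vitro bioassay. Significance was assessed by ANOVA with Bonferroni post hoc test.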

[2] = target: T1, Integrin alpha-L (Mus musculus); assay: Inhibition of LFA-1/ICAM-1 interaction in mouse CT26 cells assessed as PMA-induced adhesion to ICAM-1 expressing HSE cells at 20 ug/ 5 x 10^5 cells by fluorometric microplate reader analysis; type: cell-based; how it was run: as §1
[3] = target: Integrin alpha-2 (Homo sapiens) (UniProt P17301); assay: Binding affinity to integrin alpha2 I-domain (unknown origin)
Chain of Integrin alpha-2 (Homo sapiens) (P17301 whole entry): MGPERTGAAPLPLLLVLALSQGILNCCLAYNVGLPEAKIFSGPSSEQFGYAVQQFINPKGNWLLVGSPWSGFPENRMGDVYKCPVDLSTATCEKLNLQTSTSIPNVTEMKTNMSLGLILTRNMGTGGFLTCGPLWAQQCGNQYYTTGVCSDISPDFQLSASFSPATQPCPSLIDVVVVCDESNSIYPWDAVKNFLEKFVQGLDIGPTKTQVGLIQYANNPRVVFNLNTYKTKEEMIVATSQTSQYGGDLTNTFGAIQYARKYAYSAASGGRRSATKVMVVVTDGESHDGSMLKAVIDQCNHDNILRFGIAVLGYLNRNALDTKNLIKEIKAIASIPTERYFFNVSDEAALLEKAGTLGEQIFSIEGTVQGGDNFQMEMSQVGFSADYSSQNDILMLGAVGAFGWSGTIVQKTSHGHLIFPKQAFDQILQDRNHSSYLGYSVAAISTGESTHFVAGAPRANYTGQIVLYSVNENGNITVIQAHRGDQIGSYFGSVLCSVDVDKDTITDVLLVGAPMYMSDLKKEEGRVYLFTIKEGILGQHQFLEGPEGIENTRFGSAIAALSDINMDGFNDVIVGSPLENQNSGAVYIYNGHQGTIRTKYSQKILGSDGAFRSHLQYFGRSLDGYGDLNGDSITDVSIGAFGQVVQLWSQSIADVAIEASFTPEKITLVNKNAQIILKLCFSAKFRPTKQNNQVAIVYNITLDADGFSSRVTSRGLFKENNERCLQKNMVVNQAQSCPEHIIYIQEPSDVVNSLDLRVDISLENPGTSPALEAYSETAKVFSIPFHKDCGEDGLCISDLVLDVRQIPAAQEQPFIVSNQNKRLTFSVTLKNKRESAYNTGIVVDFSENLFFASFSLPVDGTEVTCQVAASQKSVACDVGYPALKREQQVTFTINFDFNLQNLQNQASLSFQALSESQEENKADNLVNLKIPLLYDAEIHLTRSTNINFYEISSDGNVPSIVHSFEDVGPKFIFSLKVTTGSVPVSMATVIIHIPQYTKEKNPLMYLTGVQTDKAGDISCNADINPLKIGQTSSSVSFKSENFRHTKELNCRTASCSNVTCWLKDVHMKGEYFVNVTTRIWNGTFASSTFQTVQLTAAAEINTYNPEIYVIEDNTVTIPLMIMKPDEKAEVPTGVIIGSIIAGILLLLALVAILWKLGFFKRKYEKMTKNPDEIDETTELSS

CT26 [4] = assay: Antitumor activity against mouse CT26 cells allografted in BALB/c mouse assessed as decrease in expression level of protein Ki67 at 2.5 mg/kg, sc measured on day 15 relative to control; type: functional; design: scale not given: the % may be the effect or the level left; settings: route subcutaneous
How it was run: (§2)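 BALB/c mice were injected subcutaneously with 5 × 10⁵ CT26-CC cells. Compound/PAMAM G3.5 was then given as daily subcutaneous injections at 2.5 mg/kg. Primary tumors were removed on day 15 and their volume was measured. Ki67 was scored by immunohistochemistry as the percentage of positive tumor cells across 10 random fields. Significance was assessed by ANOVA with a post hoc test.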

CT26 [5] = assay: Antitumor activity against mouse CT26 cells allografted in BALB/c mouse assessed as decrease in tumor volume at 2.5 mg/kg, sc measured on day 15 relative to control; type: functional; design: scale not given: the % may be the effect or the level left; settings: route subcutaneous; how it was run: as §2
[6] = target: T2, Integrin alpha-L (Homo sapiens) (UniProt P20701); assay: Inhibition of LFA-1/ICAM-1 interaction in human peripheral blood leukocytes assessed as reduction on PMA-induced adhesion to immobilized human recombinant ICAM-1 at 20 ug/ 5 x 10^5 cells after 30 mins by fluorescence assay; type: cell-based
T2 sequence (whole entry): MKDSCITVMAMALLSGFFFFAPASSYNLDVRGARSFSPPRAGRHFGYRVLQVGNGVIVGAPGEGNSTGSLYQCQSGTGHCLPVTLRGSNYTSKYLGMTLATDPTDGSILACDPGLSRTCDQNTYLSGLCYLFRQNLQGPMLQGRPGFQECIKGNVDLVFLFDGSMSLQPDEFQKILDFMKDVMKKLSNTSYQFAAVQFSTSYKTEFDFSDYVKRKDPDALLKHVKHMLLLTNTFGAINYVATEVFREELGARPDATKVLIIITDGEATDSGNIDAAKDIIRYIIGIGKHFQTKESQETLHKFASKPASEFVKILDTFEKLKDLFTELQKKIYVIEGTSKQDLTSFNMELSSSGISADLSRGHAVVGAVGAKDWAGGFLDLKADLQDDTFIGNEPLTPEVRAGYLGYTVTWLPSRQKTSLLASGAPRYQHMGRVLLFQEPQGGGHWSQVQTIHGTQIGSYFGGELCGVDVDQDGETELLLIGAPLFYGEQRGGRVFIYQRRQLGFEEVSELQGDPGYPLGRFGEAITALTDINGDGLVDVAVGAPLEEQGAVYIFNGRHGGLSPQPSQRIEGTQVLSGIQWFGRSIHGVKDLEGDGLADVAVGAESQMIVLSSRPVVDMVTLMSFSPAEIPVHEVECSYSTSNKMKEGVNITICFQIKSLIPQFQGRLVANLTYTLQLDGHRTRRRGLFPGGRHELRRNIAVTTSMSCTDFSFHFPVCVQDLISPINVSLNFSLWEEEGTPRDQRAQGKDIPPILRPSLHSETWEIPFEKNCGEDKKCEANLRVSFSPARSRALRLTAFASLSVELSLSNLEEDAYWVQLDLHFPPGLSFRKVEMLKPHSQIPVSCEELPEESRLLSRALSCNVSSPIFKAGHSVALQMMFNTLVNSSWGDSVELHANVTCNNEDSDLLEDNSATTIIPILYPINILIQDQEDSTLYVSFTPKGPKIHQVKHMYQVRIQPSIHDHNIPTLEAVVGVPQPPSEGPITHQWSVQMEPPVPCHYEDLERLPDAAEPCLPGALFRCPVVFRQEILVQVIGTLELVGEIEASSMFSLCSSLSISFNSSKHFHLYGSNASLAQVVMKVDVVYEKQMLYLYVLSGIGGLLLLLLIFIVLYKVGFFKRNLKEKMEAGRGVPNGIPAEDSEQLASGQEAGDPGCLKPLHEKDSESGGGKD
How it was run: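 Human peripheral blood leukocytes were stimulated with PMA and preincubated with compound. Adhesion to immobilized recombinant human ICAM-1, a commercial form containing all five extracellular domains, was then quantified. Significance was assessed by ANOVA with Bonferroni post hoc test.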

[7] = Binding affinity to I-domain of human integrin alphaL (amino acid residues 128 to 307) plus initial methionine K287C/K294C mutant expressed in BL21 cells by NMR spectroscopy; type: cell-based
Integrin alpha-L = target: T3, Integrin alpha-L (Homo sapiens, UniProt P20701); assay: Binding affinity to I-domain of human integrin alphaL (amino acid residues 128 to 307) plus initial methionine expressed in Escherichia coli by NMR spectroscopy
T3 sequence (P20701 whole entry): T2 sequence (whole entry)

B16 [8] = assay: Inhibition of VEGF production in mouse B16 M cells at 10 ug/ml preincubated for 30 mins prior to H2O2 addition measured after 2 hrs by ELISA; type: functional, cell-based
B16 [9] = assay: Inhibition of VEGF production in mouse B16 M cells at 10 ug/ml preincubated for 30 mins prior to ICAM addition measured after 2 hrs by ELISA; type: functional, cell-based
CT26 [10] = assay: Antimetastatic activity against mouse CT26 cells allografted in BALB/c mouse assessed as decrease in cancer cell volume in liver at 10 ug/ml preincubated for 30 mins prior to inoculation measured on day 14 relative to control; type: functional
How it was run: (§3)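 Male BALB/c mice, 6–8 weeks old and anesthetized (n = 10 per group; three independent experiments), received an intrasplenic injection of 1.5 × 10⁵ viable CT26-CC cells in 0.1 mL Hank's balanced salt solution. Mice were killed on day 14. Densitometric and stereological image analysis gave metastases per 100 mm³ liver (fifteen sections per liver) and the percentage of liver volume occupied.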

CT26 [11] = assay: Antimetastatic activity against mouse CT26 cells allografted in BALB/c mouse assessed as reduction in metastasis density at 10 ug/ml preincubated for 30 mins prior to inoculation measured on day 14 relative to control; type: functional; how it was run: as §3
B16M = assay: Inhibition of VLA-4/VCAM-1 interaction in mouse B16M cells assessed as PMA-induced adhesion to immobilized VCAM-1 at 25 ug/ 5 x 10^5 cells after 30 mins by microplate reader analysis; type: cell-based
BL21 = assay: Inhibition of I-domain of human integrin alphaL (amino acid residues 128 to 307) plus initial methionine K287C/K294C mutant-ICAM1 interaction expressed in BL21 cells after 4 hrs by NMR analysis
Homo sapiens = organism: Homo sapiens; assay: Binding affinity to protein G B1-domain (unknown origin)

## CC[C@H](C)[C@H](OCc1ccccc1)[C@H]1[C@H]([N+](=O)[O-])[C@H](c2ccccc2)N[C@@H]1C(=O)NCCC(=O)O
[1]
  inhibition: Active
[2]
  inhibition: Active

## CC[C@H](C)[C@H](OCc1ccccc1)[C@H]1[C@H]([N+](=O)[O-])[C@H](c2ccccc2)N[C@]1(C)C(=O)NCCCCC(=O)O
[2]
  inhibition: Active

## CC[C@H](C)C(=O)O[C@H]1C[C@@H](C)C=C2C=C[C@H](C)[C@H](CC[C@@H]3C[C@@H](O)CC(=O)O3)[C@H]21
[3]
  Activity: inactive

## CC[C@H](C)[C@H](OCc1ccccc1F)[C@H]1[C@H]([N+](=O)[O-])[C@H](c2ccsc2)N[C@@H]1C(=O)NCCC(=O)O
[2]
  inhibition: inactive

## CC[C@H](C)[C@H](OCc1ccccc1)[C@H]1[C@H]([N+](=O)[O-])[C@H](c2ccccc2)N[C@@H]1C(=O)NCCCCCC(=O)O
CT26 [4]
  Activity: 40%
CT26 [5]
  Activity: 85%
[6]
  inhibition: Active
[2]
  inhibition: Active

## CC[C@H](C)[C@H](OCc1ccccc1)[C@H]1[C@H]([N+](=O)[O-])[C@H](c2ccccc2)N[C@]1(C)C(=O)NCCC(=O)O
[7]
  Kd: 81.1 µM
Integrin alpha-L
  Kd: 10.1 µM
B16 [8]
  inhibition: Active
B16 [9]
  inhibition: Active
[6]
  inhibition: Active
CT26 [10]
  fold change (FC): 25
CT26 [11]
  fold change (FC): 25
[1]
  inhibition: Active
B16M
  inhibition: inactive
[2]
  inhibition: Active
BL21
  inhibition: inactive

## CC[C@H](C)[C@H](OCc1ccccc1)[C@H]1[C@H]([N+](=O)[O-])[C@H](c2ccccc2)N[C@@H]1C(=O)NCCCCC(=O)O
[2]
  inhibition: Active

## CC[C@H](C)[C@H](OCc1ccccc1)[C@H]1[C@H]([N+](=O)[O-])[C@H](c2ccccc2)N[C@]1(C)C(=O)NCCCC(=O)O
Integrin alpha-L
  Kd: 7.4 µM
Homo sapiens
  Activity: inactive
[3]
  Activity: inactive
[2]
  inhibition: Active

## CC[C@H](C)[C@H](OCc1ccccc1)[C@H]1[C@H]([N+](=O)[O-])[C@H](c2ccccc2)N[C@@H]1C(=O)NCCCC(=O)O
[2]
  inhibition: Active

## CC[C@H](C)[C@H](OCc1ccccc1)[C@H]1[C@H]([N+](=O)[O-])[C@H](c2ccccc2)N[C@@H]1C(=O)NCC(=O)O
[2]
  inhibition: inactive

## CC[C@H](C)[C@H](OCc1ccccc1)[C@H]1[C@H]([N+](=O)[O-])[C@H](c2ccccc2)N(C(=O)CN)[C@]1(C)C(=O)NCCC(=O)O
CT26 [4]
  Activity: 40%
CT26 [5]
  Activity: 77%
[2]
  inhibition: Active

## CC[C@H](C)[C@H](OCc1ccccc1)[C@H]1[C@H]([N+](=O)[O-])[C@H](c2ccccc2)N[C@]1(C)C(=O)NCCCCCC(=O)O
[2]
  inhibition: Active
